# Assay results as given in ChEMBL document CHEMBL1149247, “New COX-2/5-LOX inhibitors: apoptosis-inducing agents potentially useful in prostate cancer chemotherapy” (J Med Chem, 2004).
# Experiments:
# [1] = biological target: Prostaglandin G/H synthase 1 (Homo sapiens, UniProt P23219); assay: Inhibition of COX1 expressed in CHO cells assessed as inhibition of arachidonic acid-stimulated PGE2 production by enzyme immunoassay; format: functional, cell-based
# [2] = biological target: T1, Prostaglandin G/H synthase 2 (Homo sapiens, UniProt P35354); assay: Inhibition of COX2 expressed in CHO cells assessed as inhibition of arachidonic acid-stimulated PGE2 production by enzyme immunoassay
# T1 sequence (P35354 whole entry): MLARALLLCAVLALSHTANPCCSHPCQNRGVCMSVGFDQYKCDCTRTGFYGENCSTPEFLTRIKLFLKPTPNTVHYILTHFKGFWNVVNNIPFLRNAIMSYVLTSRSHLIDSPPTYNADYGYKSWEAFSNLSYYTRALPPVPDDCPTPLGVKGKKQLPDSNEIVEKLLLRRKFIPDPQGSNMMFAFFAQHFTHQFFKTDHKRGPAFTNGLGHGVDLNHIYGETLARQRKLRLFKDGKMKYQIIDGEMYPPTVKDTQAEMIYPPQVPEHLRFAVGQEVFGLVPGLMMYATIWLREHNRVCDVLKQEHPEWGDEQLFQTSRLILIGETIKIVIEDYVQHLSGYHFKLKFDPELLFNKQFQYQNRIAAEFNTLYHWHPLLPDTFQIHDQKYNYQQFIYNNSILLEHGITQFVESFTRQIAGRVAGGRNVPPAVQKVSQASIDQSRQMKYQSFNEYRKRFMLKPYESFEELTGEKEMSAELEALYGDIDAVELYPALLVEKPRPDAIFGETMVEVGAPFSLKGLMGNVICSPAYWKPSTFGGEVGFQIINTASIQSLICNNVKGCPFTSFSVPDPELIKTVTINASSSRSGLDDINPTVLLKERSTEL
# [3] = species: Homo sapiens; assay: Selectivity for COX2 over COX1
# Method in brief: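 Ratio of COX-1 to COX-2 IC50s, each taken from PGE2 production in CHO cells transfected with COX-1 or with COX-2. Cells were seeded and, 18 h later, given fresh Ham's F12 with 10% fetal calf serum with or without compound. After 10 min they were stimulated with arachidonic acid, then for 10 min with calcium ionophore A 23187. Intracellular PGE2 was read by enzyme immunoassay, n = 2.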
# [4] = biological target: T2, Polyunsaturated fatty acid 5-lipoxygenase (Homo sapiens, UniProt P09917); assay: Inhibition of 5LOX in human whole blood assessed as inhibition of calcium ionophore A 23187-stimulated 5HETE production by HPLC analysis; format: functional, tissue-based
# T2 sequence (P09917 whole entry): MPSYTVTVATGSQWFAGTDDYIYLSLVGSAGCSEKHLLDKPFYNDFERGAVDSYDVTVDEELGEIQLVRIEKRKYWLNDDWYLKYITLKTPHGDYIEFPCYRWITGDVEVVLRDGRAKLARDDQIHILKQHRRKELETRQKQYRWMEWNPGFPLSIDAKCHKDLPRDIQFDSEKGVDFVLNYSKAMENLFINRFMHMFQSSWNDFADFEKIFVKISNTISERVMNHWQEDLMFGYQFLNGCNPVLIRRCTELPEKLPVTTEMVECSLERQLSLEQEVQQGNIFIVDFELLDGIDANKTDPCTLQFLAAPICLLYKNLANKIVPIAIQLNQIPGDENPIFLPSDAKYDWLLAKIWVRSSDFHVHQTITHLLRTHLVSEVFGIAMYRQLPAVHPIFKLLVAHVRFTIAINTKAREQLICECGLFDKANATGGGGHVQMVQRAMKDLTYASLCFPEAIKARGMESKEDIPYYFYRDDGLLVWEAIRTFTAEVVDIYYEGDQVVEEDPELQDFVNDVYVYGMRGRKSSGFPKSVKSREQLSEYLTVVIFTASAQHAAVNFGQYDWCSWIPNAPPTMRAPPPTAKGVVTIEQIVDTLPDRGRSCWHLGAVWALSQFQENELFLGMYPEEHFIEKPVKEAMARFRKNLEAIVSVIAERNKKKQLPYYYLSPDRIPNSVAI
# Method in brief: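 Heparinized human whole blood, 1 mL aliquots, preincubated 15 min at 37 °C with compound or DMSO vehicle; then stimulated with 40 μM A 23187 for 15 min at 37 °C. 5-HETE extracted into ethyl acetate, then HPLC on a C18 column, methanol/water/acetic acid 80:20:0.08, pH 6.0, UV at 234 nm. IC50 from n = 2.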
# [5] = system: PC-3; assay: Antiproliferative activity against androgen-independent human PC3 cells at 100 uM after 72 hrs by MTT test; format: functional
# Method in brief: (§1)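 Prostate carcinoma cells kept at 37 °C, 5% CO2 in RPMI 1640 with 10% fetal calf serum; seeded 1.8 × 10⁴ (PC 3) or 5.0 × 10⁴ (LNCaP) cells/well, grown 3 days, serum-starved 24 h for synchronization, then exposed 72 h to compounds in medium (<0.1% DMSO); growth read by colorimetric MTT. Mean of at least four independent determinations; single-dose lines at 100 μM.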
# [6] = system: LNCaP; assay: Antiproliferative activity against androgen-sensitive human LNCaP cells at 100 uM after 72 hrs by MTT test; format: functional; method in brief: as §1
# [7] = system: LNCaP; assay: Cell cycle arrest in human LNCaP cells by accumulation at subG1 phase at 10 uM after 72 hrs by FACS flow cytometry; format: functional
# Method in brief: (§2)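 LNCaP or PC 3 cells seeded in 6-well plates, synchronized 24 h in serum-free medium, treated 72 h with varying compound concentrations; trypsinized cells pooled with supernatants, pelleted, fixed in cold ethanol overnight at 4 °C, then 30 min in PBS with RNase and propidium iodide. FACScan flow cytometry quantified sub-G1 (sub-diploid), G1, S and G2-M fractions as percent of cells.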
# [8] = system: LNCaP; assay: Cell cycle arrest in human LNCaP cells by accumulation at G1 phase at 10 uM after 72 hrs by FACS flow cytometry; format: functional; method in brief: as §2
# [9] = system: LNCaP; assay: Cell cycle arrest in human LNCaP cells by accumulation at S phase at 10 uM after 72 hrs by FACS flow cytometry; format: functional; method in brief: as §2
# [10] = system: LNCaP; assay: Cell cycle arrest in human LNCaP cells by accumulation at G2M phase at 10 uM after 72 hrs by FACS flow cytometry; format: functional; method in brief: as §2
# [11] = system: PC-3; assay: Antiproliferative activity against androgen-independent human PC3 cells after 72 hrs by MTT test; format: functional, cell-based; settings: PC-3, 72 h; method in brief: as §1
# [12] = system: PC-3; assay: Cell cycle arrest in human PC3 cells by accumulation at subG1 phase at 50 uM after 72 hrs by FACS flow cytometry; format: functional; method in brief: as §2
# [13] = system: PC-3; assay: Cell cycle arrest in human PC3 cells by accumulation at G1 phase at 50 uM after 72 hrs by FACS flow cytometry; format: functional; method in brief: as §2
# [14] = system: PC-3; assay: Cell cycle arrest in human PC3 cells by accumulation at S phase at 50 uM after 72 hrs by FACS flow cytometry; format: functional; method in brief: as §2
# [15] = system: PC-3; assay: Cell cycle arrest in human PC3 cells by accumulation at G2M phase at 50 uM after 72 hrs by FACS flow cytometry; format: functional; method in brief: as §2
# [16] = system: LNCaP; assay: Antiproliferative activity against androgen-sensitive human LNCaP cells after 72 hrs by MTT test; format: functional, cell-based; method in brief: as §1
# [17] = system: LNCaP; assay: Cell cycle arrest in human LNCaP cells by accumulation at subG1 phase at 50 uM after 72 hrs by FACS flow cytometry; format: functional; method in brief: as §2
# [18] = system: LNCaP; assay: Cell cycle arrest in human LNCaP cells by accumulation at G1 phase at 50 uM after 72 hrs by FACS flow cytometry; format: functional; method in brief: as §2
# [19] = system: LNCaP; assay: Cell cycle arrest in human LNCaP cells by accumulation at S phase at 50 uM after 72 hrs by FACS flow cytometry; format: functional; method in brief: as §2
# [20] = system: LNCaP; assay: Cell cycle arrest in human LNCaP cells by accumulation at G2M phase at 50 uM after 72 hrs by FACS flow cytometry; format: functional; method in brief: as §2
# Sequence of Prostaglandin G/H synthase 1 (P23219 whole entry): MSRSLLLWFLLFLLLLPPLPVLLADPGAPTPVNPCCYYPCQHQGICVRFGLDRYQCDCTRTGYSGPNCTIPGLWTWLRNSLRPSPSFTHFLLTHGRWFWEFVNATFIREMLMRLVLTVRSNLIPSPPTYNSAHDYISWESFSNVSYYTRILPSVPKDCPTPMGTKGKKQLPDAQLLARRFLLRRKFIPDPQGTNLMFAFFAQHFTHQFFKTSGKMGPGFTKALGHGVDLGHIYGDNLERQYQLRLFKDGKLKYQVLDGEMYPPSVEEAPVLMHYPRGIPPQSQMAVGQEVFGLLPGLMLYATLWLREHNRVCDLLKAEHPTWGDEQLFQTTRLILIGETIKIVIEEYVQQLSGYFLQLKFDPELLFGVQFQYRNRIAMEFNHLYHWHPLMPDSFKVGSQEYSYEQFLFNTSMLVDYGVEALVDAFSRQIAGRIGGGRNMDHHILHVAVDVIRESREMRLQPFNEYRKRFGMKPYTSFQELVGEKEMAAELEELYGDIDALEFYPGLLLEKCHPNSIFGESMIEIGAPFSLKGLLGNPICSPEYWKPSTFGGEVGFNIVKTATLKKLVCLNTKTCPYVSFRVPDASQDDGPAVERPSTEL
IC50 [1],IC50 [2],Selectivity ratio [3],IC50 [4],IC50 [11],IC50 [16],SMILES,Activity [5],Activity [6],Activity [7],Activity [8],Activity [9],Activity [10],Activity [12],Activity [13],Activity [14],Activity [15],Activity [17],Activity [18],Activity [19],Activity [20]
> 100 µM,700 nM,> 142,> 10000 nM,,,COc1ccc(OCc2cc(-c3ccccc3)n(-c3ccc(S(C)(=O)=O)cc3)n2)cc1OC,,,,,,,,,,,,,,
,,,> 10000 nM,47 µM,50.4 µM,Cc1ccc(-c2cc(C(F)(F)F)nn2-c2ccc(S(N)(=O)=O)cc2)cc1 [CELECOXIB],,,3.9%,75.7%,9%,11.3%,2.4%,68.5%,5.8%,23.5%,4%,78%,6.9%,11.1%
0.036 µM,300 nM,< 1,770 nM,,,COc1ccc(-n2nc(COc3cc(F)cc(C4(OC)CCOCC4)c3)cc2-c2ccccc2)cc1,,,2.8%,69%,11.4%,17%,,,,,,,,

# Continued, compound first:
SMILES,IC50 [1],IC50 [2],Selectivity ratio [3],IC50 [4],IC50 [11],IC50 [16],Activity [5],Activity [6],Activity [7],Activity [8],Activity [9],Activity [10],Activity [12],Activity [13],Activity [14],Activity [15],Activity [17],Activity [18],Activity [19],Activity [20]
CS(=O)(=O)c1ccc(-n2nc(COc3cc(F)cc(C#N)c3)cc2-c2ccccc2)cc1,99.6 µM,570 nM,176,> 10000 nM,,,,,,,,,,,,,,,,
COc1cc(F)cc(OCc2cc(-c3ccccc3)n(-c3ccc(S(C)(=O)=O)cc3)n2)c1,44.3 µM,310 nM,142,> 10000 nM,,,,,,,,,,,,,,,,
COc1cc(OCc2cc(-c3ccccc3)n(-c3ccc(S(C)(=O)=O)cc3)n2)cc(OC)c1OC,17.6 µM,220 nM,78,> 10000 nM,,,,,,,,,,,,,,,,
COC1(c2cc(F)cc(OCc3cc(-c4ccccc4)n(-c4ccc(C)cc4)n3)c2)CCOCC1,1.56 µM,930 nM,1,720 nM,,,0%,18%,3.5%,71.3%,10.7%,14.6%,,,,,,,,
COC1(c2cc(F)cc(OCc3cc(-c4ccccc4)n(-c4ccc(C)c(C)c4)n3)c2)CCOCC1,,410 nM,,760 nM,55 µM,,,26%,3.9%,69.5%,11.5%,15%,,,,,,,,
COC1(c2cc(F)cc(OCc3cc(-c4ccccc4)n(-c4ccc(F)cc4)n3)c2)CCOCC1,1.13 µM,960 nM,1,480 nM,,,7%,3%,4%,71.3%,9.7%,15.3%,,,,,,,,
CS(=O)(=O)c1ccc(-n2nc(COc3cccc(N4CCOCC4)c3)cc2-c2ccccc2)cc1,38.1 µM,920 nM,41,> 10000 nM,,,,,,,,,,,,,,,,
